Laboratory results taken from ChEMBL document CHEMBL4145675, “2-Phenylquinoline S. aureus NorA Efflux Pump Inhibitors: Evaluation of the Importance of Methoxy Group Introduction” (J Med Chem, 2018).
Values after ≈ are worked out from the molar mass of the structure shown. Active and inactive are the calls of the source. The rule behind the calls is not given here.

Legend:
[1] = molecular target: T1, Quinolone resistance protein NorA (Staphylococcus aureus) (UniProt P0A0J7); test: Inhibition of NorA in Staphylococcus aureus SA-1199B expressing GrlA A116E mutant assessed as reduction in EtBr efflux at 50 uM incubated for 5 mins by fluorescence based assay
T1 sequence (whole entry): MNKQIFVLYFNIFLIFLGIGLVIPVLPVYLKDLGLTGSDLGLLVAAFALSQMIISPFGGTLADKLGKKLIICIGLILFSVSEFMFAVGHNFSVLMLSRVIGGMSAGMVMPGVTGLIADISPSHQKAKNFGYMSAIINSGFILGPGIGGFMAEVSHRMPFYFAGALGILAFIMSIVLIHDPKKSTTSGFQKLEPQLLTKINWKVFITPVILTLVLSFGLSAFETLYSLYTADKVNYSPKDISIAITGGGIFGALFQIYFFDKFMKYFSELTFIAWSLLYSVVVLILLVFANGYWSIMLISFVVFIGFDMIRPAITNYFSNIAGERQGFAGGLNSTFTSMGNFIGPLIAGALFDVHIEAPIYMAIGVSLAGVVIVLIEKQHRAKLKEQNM
How it was run: (§1)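 Cells were grown overnight in cation-supplemented Mueller-Hinton broth at 35 °C and subcultured to OD600 0.7–0.8. They were loaded at OD600 0.8 with 25 µM EtBr plus 100 µM CCCP (final) for 20 min at room temperature. Cells were then resuspended in fresh broth with or without compound, 50 µM for the single-point screen or a concentration series for IC50. Fluorescence (ex 485/em 645 nm) was read for 5 min. Inhibition was calculated from the fluorescence decrease versus untreated cells. Biological triplicate, each run twice.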

Staphylococcus aureus [2] = test: Synergistic potentiation of ciprofloxacin-induced antimicrobial activity against Staphylococcus aureus SA-1199 at 0.78 to 100 ug/ml by microdilution method based Checkerboard assay; type: functional, organism-based
[3] = molecular target: Quinolone resistance protein NorA (Staphylococcus aureus, UniProt P0A0J7, A116E); test: Inhibition of NorA in Staphylococcus aureus SA-1199B expressing GrlA A116E mutant assessed as reduction in EtBr efflux incubated for 5 mins by fluorescence based assay; how it was run: as §1
[4] = molecular target: T1, Quinolone resistance protein NorA (Staphylococcus aureus); test: Inhibition of NorA in Staphylococcus aureus SA-1199B expressing GrlA A116E mutant assessed as synergistic potentiation of ciprofloxacin-induced antimicrobial activity at 0.78 to 100 ug/ml by microdilution method based Checkerboard assay
Staphylococcus aureus [5] = test: Antimicrobial activity against Staphylococcus aureus SA-1199B expressing wild type norA by microdilution method; type: organism-based; conditions: in vivo
How it was run: (§2)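 Broth microdilution MIC per CLSI guidelines. ATCC 25923 is norA wild-type. SA-1199B overexpresses norA and carries an A116E GrlA substitution.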

Staphylococcus aureus [6] = test: Antimicrobial activity against Staphylococcus aureus ATCC 25923 by microdilution method; type: organism-based; conditions: in vivo; how it was run: as §2
[7] = molecular target: T1, Quinolone resistance protein NorA (Staphylococcus aureus); test: Inhibition of NorA in Staphylococcus aureus SA-1199B expressing GrlA A116E mutant assessed as minimal potentiating drug concentration causing 8 fold reduction in ciprofloxacin MIC by microdilution method based Checkerboard assay
Staphylococcus aureus [8] = test: Antimicrobial activity against Staphylococcus aureus SA-1199B expressing wild type norA and co-expressing GrlA A116E mutant by microdilution method; type: organism-based; conditions: in vivo
How it was run: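 CLSI broth microdilution MIC of the compound alone. Strains: SA-K1902 (norA deleted), SA-K2378 (SA-K1902 carrying norA plus its promoter on multicopy plasmid pCU1), SA-1199B (norA overexpressing, GrlA A116E).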

Staphylococcus aureus [9] = test: Synergistic potentiation of ciprofloxacin-induced antimicrobial activity against wild type Staphylococcus aureus ATCC 25923 at 0.78 to 100 ug/ml by microdilution method based Checkerboard assay; type: functional, organism-based

Compound: CCCOc1ccc(-c2cc(OCCN3CCCCCC3)c3c(OC)cccc3n2)cc1
- inhibition [1]: 74.8%

Compound: CCCOc1ccc(-c2cc(OCCN3CCN(Cc4ccccc4)CC3)c3cc(OC)ccc3n2)cc1
- inhibition [1]: 32%

Compound: CCCOc1ccc(-c2cc(OCCN3CCNCC3)c3cccc(OC)c3n2)cc1
- inhibition (Staphylococcus aureus [2]): Active
- IC50 [3]: 9.9 µM
- inhibition [4]: Active
- MIC (Staphylococcus aureus [5]): > 100 µg/mL
- MIC (Staphylococcus aureus [6]): > 100 µg/mL
- Activity [7]: 25 µg/mL
- MIC (Staphylococcus aureus [8]): > 237 µM
- inhibition [1]: 100%
- synergistic potentiation of ciprofloxacin activity (Staphylococcus aureus [9]): Active

Compound: CCCOc1ccc(-c2cc(OCCN3CCCCCC3)c3cccc(OC)c3n2)cc1
- inhibition [1]: 72.8%

Compound: CCCOc1ccc(-c2cc(OCCN(CC)CC)c3cc(OC)cc(OC)c3n2)cc1
- inhibition (Staphylococcus aureus [2]): Active
- IC50 [3]: 4.6 µM
- inhibition [4]: Active
- MIC (Staphylococcus aureus [5]): > 100 µg/mL
- MIC (Staphylococcus aureus [6]): 100 µg/mL (≈ 228 µM)
- Activity [7]: 6.25 µg/mL
- MIC (Staphylococcus aureus [8]): > 228 µM
- inhibition [1]: 92.4%
- synergistic potentiation of ciprofloxacin activity (Staphylococcus aureus [9]): Active

Compound: CCCOc1ccc(-c2cc(O)c3c(OC)cccc3n2)cc1
- IC50 [3]: 4.1 µM
- MIC (Staphylococcus aureus [8]): 40.4 µM (≈ 12.5 µg/mL)
- inhibition [1]: 91.4%

Compound: CCCOc1ccc(-c2cc(OCCN3CCCCCC3)c3c(OC)cc(OC)cc3n2)cc1
- inhibition [1]: 74.1%

Compound: CCCOc1ccc(-c2cc(OCCN3CCCCC3)c3cccc(OC)c3n2)cc1
- IC50 [3]: 11.9 µM
- MIC (Staphylococcus aureus [8]): 238 µM (≈ 100 µg/mL)
- inhibition [1]: 88.7%

Compound: CCCOc1ccc(-c2cc(OCCN3CCNCC3)c3cc(OC)ccc3n2)cc1
- IC50 [3]: 15.6 µM
- MIC (Staphylococcus aureus [8]): 29.6 µM (≈ 12.5 µg/mL)
- inhibition [1]: 84.4%

Compound: CCCOc1ccc(-c2cc(OCCN3CCCCCC3)c3cc(OC)c(OC)cc3n2)cc1
- inhibition [1]: 67.9%

Compound: CCCOc1ccc(-c2cc(OCCCN(C)C)c3cc(OC)ccc3n2)cc1
- inhibition [1]: 79.5%

Compound: CCCOc1ccc(-c2cc(OCCN3CCNCC3)c3ccc(OC)cc3n2)cc1
- inhibition (Staphylococcus aureus [2]): Active
- IC50 [3]: 5.5 µM
- inhibition [4]: Active
- MIC (Staphylococcus aureus [5]): 100 µg/mL (≈ 237 µM)
- MIC (Staphylococcus aureus [6]): 100 µg/mL (≈ 237 µM)
- Activity [7]: 6.25 µg/mL
- MIC (Staphylococcus aureus [8]): 237 µM (≈ 99.9 µg/mL)
- inhibition [1]: 100%
- synergistic potentiation of ciprofloxacin activity (Staphylococcus aureus [9]): Active

Compound: CCCOc1ccc(-c2cc(OCCCN(C)C)c3ccc(OC)cc3n2)cc1
- inhibition (Staphylococcus aureus [2]): Active
- IC50 [3]: 4.3 µM
- inhibition [4]: Active
- MIC (Staphylococcus aureus [5]): 100 µg/mL (≈ 253 µM)
- MIC (Staphylococcus aureus [6]): 100 µg/mL (≈ 253 µM)
- Activity [7]: 6.25 µg/mL
- MIC (Staphylococcus aureus [8]): 232 µM (≈ 91.5 µg/mL)
- inhibition [1]: 100%
- synergistic potentiation of ciprofloxacin activity (Staphylococcus aureus [9]): Active

Compound: CCCOc1ccc(-c2cc(O)c3cc(OC)c(OC)cc3n2)cc1
- inhibition [1]: 79.2%

Compound: CCCOc1ccc(-c2cc(OCCN(CC)CC)c3cccc(OC)c3n2)cc1
- IC50 [3]: 13.7 µM
- MIC (Staphylococcus aureus [8]): 245 µM (≈ 100 µg/mL)
- inhibition [1]: 83.1%

Compound: CCCOc1ccc(-c2cc(O)c3ccc(OC)cc3n2)cc1
- inhibition [1]: 55.7%

Compound: CCCOc1ccc(-c2cc(OCCCl)c3cc(OC)ccc3n2)cc1
- inhibition [1]: 10.5%

Compound: CCCOc1ccc(-c2cc(OCCN3CCCCC3)c3c(OC)cc(OC)cc3n2)cc1
- inhibition [1]: 49.7%

Compound: CCCOc1ccc(-c2cc(OCCN3CCN(Cc4ccccc4)CC3)c3ccc(OC)cc3n2)cc1
- inhibition (Staphylococcus aureus [2]): Active
- IC50 [3]: 7.3 µM
- inhibition [4]: Active
- MIC (Staphylococcus aureus [5]): > 100 µg/mL
- MIC (Staphylococcus aureus [6]): > 100 µg/mL
- Activity [7]: > 100 µg/mL
- MIC (Staphylococcus aureus [8]): > 195 µM
- inhibition [1]: 92.1%
- synergistic potentiation of ciprofloxacin activity (Staphylococcus aureus [9]): Active

Compound: CCCOc1ccc(-c2cc(OCCCl)c3ccc(OC)cc3n2)cc1
- inhibition [1]: 57.5%

Compound: CCCOc1ccc(-c2cc(OCCN3CCc4cc(OC)c(OC)cc4C3)c3cc(OC)ccc3n2)cc1
- inhibition [1]: 33%

Compound: CCCOc1ccc(-c2cc(OCCN3CCCCC3)c3c(OC)cccc3n2)cc1
- IC50 [3]: 19.1 µM
- MIC (Staphylococcus aureus [8]): 59.4 µM (≈ 25 µg/mL)
- inhibition [1]: 83.4%

Compound: CCCOc1ccc(-c2cc(OCCCN(C)C)c3cccc(OC)c3n2)cc1
- inhibition [1]: 64.7%

Compound: C=COc1cc(-c2ccc(OCCC)cc2)nc2c(OC)cccc12
- inhibition [1]: 13.3%

Compound: CCCOc1ccc(-c2cc(OCCCl)c3cccc(OC)c3n2)cc1
- inhibition [1]: 6.8%

Compound: CCCOc1ccc(-c2cc(OCCN3CCc4cc(OC)c(OC)cc4C3)c3cccc(OC)c3n2)cc1
- inhibition [1]: 65.5%
